Data set [1] can be described thus: Clearance in rat hepatic microsomes at 2 uM measured up to 60 mins in presence of NADPH generating system by LC-MS/MS analysis. In kind it is ADME, Microsome. The conditions noted are these: liver microsomes.
The species entered for another data set is Homo sapiens. Nature of the data set: Selectivity ratio of EC50 for TLR7 in human cryopreserved PBMC assessed as induction of IFNalpha production to EC50 for TLR8 in human cryopreserved PBMC assessed as induction of IL-12p40 production. Summed up:
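Cryopreserved healthy-donor human PBMC, recovered 2 h at 37°C/5% CO2, then 100k cells/well in RPMI/10% FBS exposed 24 h at 37°C to a 10-point half-log dilution series (0.5% final DMSO). Supernatant IFNα-2a quantified by MSD electrochemiluminescence immunoassay. Normalized to 10 µM GS-9620 positive and DMSO negative controls; EC50 from 4-parameter logistic fit. For the ratio, divided by the IL-12p40 EC50 from the same PBMC screen.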

In data set [2] the target is Toll-like receptor 5 (Homo sapiens) (UniProt O60602). Nature of the data set: Agonist activity at human TLR5 expressed in HEK293 cells assessed as increase in NF-kappaB activation up to 10 uM incubated for 24 hrs by quanti-blue SEAP reporter gene assay. The data set is classed as cell-based. The conditions noted are these: dose microM <=10, time 24.0 hrs. In short, it runs like this:
(§1)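 HEK293 cells stably expressing individual human TLRs or other innate immune receptors, used as reporter gene assays. Minimum effective concentration defined as the level giving a 3-fold rise over background.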

Data set [3] has as its target T1, Nucleotide-binding oligomerization domain-containing protein 1 (Homo sapiens) (UniProt Q9Y239).
T1 sequence (whole entry): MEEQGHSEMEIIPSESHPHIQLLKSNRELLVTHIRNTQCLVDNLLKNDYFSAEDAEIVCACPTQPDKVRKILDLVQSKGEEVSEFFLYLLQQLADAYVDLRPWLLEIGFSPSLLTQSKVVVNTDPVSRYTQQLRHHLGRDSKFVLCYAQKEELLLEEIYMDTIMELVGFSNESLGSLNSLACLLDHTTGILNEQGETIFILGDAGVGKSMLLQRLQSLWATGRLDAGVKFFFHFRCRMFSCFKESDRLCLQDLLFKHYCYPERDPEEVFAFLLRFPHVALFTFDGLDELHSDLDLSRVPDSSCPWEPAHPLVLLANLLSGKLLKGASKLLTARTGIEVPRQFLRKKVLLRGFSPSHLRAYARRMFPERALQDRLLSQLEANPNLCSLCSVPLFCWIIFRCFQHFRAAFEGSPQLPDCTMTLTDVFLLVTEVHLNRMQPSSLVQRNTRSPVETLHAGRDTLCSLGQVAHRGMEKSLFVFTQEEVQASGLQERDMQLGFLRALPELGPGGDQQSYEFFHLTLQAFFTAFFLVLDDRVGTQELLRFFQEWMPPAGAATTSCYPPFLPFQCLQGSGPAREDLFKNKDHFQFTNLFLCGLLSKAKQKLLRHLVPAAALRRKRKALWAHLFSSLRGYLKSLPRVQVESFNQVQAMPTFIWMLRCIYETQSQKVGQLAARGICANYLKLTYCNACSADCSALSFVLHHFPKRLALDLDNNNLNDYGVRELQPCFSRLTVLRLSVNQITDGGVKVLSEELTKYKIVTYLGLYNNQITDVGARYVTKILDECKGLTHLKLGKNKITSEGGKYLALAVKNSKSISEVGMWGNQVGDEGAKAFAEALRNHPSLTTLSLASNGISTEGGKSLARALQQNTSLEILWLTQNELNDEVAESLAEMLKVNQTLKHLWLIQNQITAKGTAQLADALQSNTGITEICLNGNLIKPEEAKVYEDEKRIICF
As to the kind of experiment: Agonist activity at human NOD1 expressed in HEK293 cells assessed as increase in NF-kappaB activation up to 10 uM incubated for 24 hrs by quanti-blue SEAP reporter gene assay. In kind it is cell-based. The conditions noted are these: dose microM <=10, time 24.0 hrs. Summed up:
as §1

Data set [4] in a line: AUC (infinity) in Sprague-Dawley rat at 5 mg/kg, po administered via gavage by HPLC-MS analysis. In kind it is ADME, organism-based. Also on record: time infinity, route oral, dose 5 mg/kg. The conditions noted are these: in vivo. Summed up:
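Oral dosing in 2% ethanol/40% PEG 300/58% 0.01N HCl: Sprague Dawley rats 5 mg/kg, beagle dogs 0.5 mg/kg, cynomolgus monkeys 3 mg/kg.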

Data set [5] deals with T2, C-type lectin domain family 7 member A (Homo sapiens) (UniProt Q9BXN2).
T2 sequence (whole entry): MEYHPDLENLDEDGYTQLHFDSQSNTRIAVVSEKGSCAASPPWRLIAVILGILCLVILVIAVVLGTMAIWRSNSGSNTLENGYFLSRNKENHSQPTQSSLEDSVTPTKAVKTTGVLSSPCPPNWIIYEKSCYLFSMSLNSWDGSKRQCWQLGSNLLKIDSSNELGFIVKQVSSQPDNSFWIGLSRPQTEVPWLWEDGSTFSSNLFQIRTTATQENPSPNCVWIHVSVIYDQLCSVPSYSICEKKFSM
Nature of the data set: Agonist activity at human Dectin1b expressed in HEK293 cells assessed as increase in NF-kappaB activation up to 10 uM incubated for 24 hrs by quanti-blue SEAP reporter gene assay. In kind it is cell-based. The conditions noted are these: dose microM <=10, time 24.0 hrs. Summed up:
as §1

The test system of data set [6] is Probable ATP-dependent RNA helicase DDX58 (Homo sapiens). Nature of the data set: Agonist activity at human RIG1 expressed in HEK293 cells assessed as induction of IFN-inducible ISG54 promoter activity up to 10 uM after overnight incubation by secreted lucia luciferase reporter gene assay. The conditions noted are these: dose microM <=10.
Data set [7] can be described thus: Clearance in cynomolgus monkey hepatic microsomes at 2 uM measured up to 60 mins in presence of NADPH generating system by LC-MS/MS analysis. The data set is classed as ADME, Macaca fascicularis, Microsome. The conditions noted are these: liver microsomes.
In data set [8] the target is Toll-like receptor 2 (Homo sapiens) (UniProt O60603). As to the kind of experiment: Agonist activity at human TLR2 expressed in HEK293 cells assessed as increase in NF-kappaB activation up to 10 uM incubated for 24 hrs by quanti-blue SEAP reporter gene assay. The data set is classed as cell-based. The conditions noted are these: dose microM <=10, time 24.0 hrs. In short, it runs like this:
as §1

A short description of data set [9]: Dissociation constant, pKa of the compound. The data set is classed as physicochemical.

Active and inactive are the calls of the source.

Chain of Toll-like receptor 5 (Homo sapiens) (O60602 whole entry): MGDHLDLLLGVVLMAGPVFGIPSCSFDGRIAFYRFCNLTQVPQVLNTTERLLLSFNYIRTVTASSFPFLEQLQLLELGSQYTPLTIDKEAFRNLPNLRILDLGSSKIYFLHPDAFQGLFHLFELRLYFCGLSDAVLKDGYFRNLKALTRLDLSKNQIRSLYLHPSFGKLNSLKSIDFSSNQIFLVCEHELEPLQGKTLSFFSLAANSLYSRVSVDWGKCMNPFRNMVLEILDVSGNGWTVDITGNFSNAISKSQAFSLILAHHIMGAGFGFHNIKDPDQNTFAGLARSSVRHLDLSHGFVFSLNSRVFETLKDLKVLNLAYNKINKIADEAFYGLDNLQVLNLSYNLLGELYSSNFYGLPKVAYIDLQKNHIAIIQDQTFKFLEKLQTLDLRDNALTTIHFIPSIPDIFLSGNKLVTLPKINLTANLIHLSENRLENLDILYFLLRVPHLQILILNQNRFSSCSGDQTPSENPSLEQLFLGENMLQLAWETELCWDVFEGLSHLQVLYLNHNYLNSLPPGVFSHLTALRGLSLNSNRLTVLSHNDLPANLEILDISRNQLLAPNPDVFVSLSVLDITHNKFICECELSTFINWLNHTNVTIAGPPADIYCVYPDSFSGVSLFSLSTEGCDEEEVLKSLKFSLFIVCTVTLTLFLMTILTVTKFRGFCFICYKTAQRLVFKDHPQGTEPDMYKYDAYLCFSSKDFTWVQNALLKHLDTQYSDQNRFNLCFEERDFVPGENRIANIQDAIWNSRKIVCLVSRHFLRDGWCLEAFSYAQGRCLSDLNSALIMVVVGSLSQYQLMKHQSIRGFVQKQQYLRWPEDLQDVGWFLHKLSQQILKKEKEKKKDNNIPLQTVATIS
Chain of Toll-like receptor 2 (Homo sapiens) (O60603 whole entry): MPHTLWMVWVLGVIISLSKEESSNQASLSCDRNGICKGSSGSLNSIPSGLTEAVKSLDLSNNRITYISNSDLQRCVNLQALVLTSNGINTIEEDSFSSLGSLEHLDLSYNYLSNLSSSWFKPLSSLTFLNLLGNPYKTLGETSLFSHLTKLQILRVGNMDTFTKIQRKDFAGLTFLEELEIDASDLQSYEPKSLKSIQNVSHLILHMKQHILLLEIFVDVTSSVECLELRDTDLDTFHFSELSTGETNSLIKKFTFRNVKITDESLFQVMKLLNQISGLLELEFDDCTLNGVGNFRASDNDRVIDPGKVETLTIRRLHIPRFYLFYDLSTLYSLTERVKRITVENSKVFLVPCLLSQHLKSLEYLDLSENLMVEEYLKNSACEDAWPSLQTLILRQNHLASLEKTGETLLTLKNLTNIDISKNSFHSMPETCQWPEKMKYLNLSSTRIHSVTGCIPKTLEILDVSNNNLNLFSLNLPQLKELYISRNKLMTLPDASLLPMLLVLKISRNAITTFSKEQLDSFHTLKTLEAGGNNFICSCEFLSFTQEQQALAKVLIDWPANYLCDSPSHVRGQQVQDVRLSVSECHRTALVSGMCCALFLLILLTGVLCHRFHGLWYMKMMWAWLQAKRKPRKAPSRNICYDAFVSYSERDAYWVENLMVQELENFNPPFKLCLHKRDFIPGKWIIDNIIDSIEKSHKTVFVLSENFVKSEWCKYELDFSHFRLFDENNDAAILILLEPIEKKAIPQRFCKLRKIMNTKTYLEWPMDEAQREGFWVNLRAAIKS

Take `CCCC[C@](C)(CO)Nc1nc(N)nc2cc(F)cnc12` [SELGANTOLIMOD]: the CLhep predicted at 2 µM in data set [1] is 50 mL/min/kg; in data set [7] it was 25 mL/min/kg. Also, the Ratio EC50 in the data set listed under Homo sapiens is > 185. Moreover, the outcome in data set [2], in data set [3], in data set [5], in data set [6] and in data set [8] was inactive. In [4], this molecule returned a total exposure AUC(0-inf) of 0.827 µM·h. In data set [9], the pKa was 6.3.

These data come from ChEMBL document CHEMBL4725242, “Discovery of GS-9688 (Selgantolimod) as a Potent and Selective Oral Toll-Like Receptor 8 Agonist for the Treatment of Chronic Hepatitis B” (J Med Chem, 2020).
